Data set [1] is described as follows: Apparent clearance in mouse at 1 mg/kg, iv. Format: ADME, organism-based. As to conditions: in vivo.
A short description of data set [2]: Inhibition of LMNA fused TRKA V573M mutant (unknown origin) transfected in mouse BaF3 cells assessed as reduction in phosphorylation at Y490 residue after 2 hrs by Western blot analysis. As to conditions: Homo sapiens, BaF3, 2 h. On the technique in general: Immunoblotting shows a protein as a band on a membrane.
Data set [3] has as its target High affinity nerve growth factor receptor (Homo sapiens, UniProt P04629). Description: Inhibition of TRKA in human KM-12-LUC cells assessed as reduction in AKT phosphorylation at S473 residue after 2 hrs by Western blot analysis. The data set is classed as cell-based, KM12-Luc. In outline:
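KM-12-LUC (TPM3-TRKA fused colon cancer cells) grown in RPMI 1640 with 10% FBS and 1% penicillin/streptomycin at 37 °C under 5% CO2. Serially diluted compound added for 2 h. Lysates western blotted for phospho-AKT (T308/S473) and phospho-ERK1/2 (T202/Y204).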

Data set [4] concerns the target VEGFR2 (vascular endothelial growth factor receptor 2), wild type, TEL fusion (Homo sapiens, UniProt P35968). Description: Inhibition of wild type TEL fused VEGFR2 (unknown origin) transfected in mouse BAF3 cells assessed as growth inhibition after 72 hrs by CCK8 assay. Format: cell-based. As to conditions: mouse BaF3 cells transfected with wild type TEL-fused VEGFR2. On the technique in general: Tetrazolium assays rely on reduction of a dye to a coloured formazan, in cell work by metabolically active cells.

Data set [5] in a line: Half life in Beagle dog at 5 mg/kg, po. Format: ADME, organism-based, Canis lupus familiaris. The settings on record: in vivo.
The target in data set [6] is Mast/stem cell growth factor receptor Kit (Homo sapiens, UniProt P10721). Description: Inhibition of human KIT by Z-LYTE or ADP-Glo assay. In a few lines: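 Purified kinase proteins tested biochemically in Z'LYTE or ADP-Glo format.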
Mast/stem cell growth factor receptor Kit, sequence (P10721 whole entry): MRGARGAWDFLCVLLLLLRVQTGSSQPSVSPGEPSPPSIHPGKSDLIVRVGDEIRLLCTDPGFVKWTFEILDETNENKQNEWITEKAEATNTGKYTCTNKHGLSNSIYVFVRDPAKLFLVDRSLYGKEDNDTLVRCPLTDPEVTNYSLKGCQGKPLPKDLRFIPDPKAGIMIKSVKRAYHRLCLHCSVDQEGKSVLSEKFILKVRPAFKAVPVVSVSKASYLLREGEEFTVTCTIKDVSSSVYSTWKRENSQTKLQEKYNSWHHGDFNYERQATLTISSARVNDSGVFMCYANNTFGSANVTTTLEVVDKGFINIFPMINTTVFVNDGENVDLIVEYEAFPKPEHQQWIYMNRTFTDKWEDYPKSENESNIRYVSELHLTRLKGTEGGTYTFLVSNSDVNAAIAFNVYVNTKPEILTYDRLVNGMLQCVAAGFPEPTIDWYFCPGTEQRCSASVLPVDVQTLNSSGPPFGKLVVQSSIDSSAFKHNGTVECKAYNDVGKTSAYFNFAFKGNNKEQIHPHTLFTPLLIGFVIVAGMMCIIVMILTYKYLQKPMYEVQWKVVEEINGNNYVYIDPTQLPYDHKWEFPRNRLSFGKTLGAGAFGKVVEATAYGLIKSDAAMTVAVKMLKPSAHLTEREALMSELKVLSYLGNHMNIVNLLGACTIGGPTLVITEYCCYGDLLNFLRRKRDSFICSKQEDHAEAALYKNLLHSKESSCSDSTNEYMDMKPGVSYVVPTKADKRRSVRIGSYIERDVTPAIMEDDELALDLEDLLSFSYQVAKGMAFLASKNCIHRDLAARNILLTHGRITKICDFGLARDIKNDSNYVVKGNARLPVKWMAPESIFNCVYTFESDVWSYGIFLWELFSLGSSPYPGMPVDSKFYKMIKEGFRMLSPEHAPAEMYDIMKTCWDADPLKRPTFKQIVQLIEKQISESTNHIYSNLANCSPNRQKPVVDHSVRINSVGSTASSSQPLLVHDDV
For orientation: In ADP-Glo the light output rises with the ADP produced.

Data set [7] relates to BaF3. Description: Antitumor activity against mouse BAF3 cells harboring TEL fused TRKB allografted in nude mouse assessed as tumor growth inhibition at 40 mg/kg, po administered once daily for 10 days relative to control. Format: functional. As to conditions: 240 h, time 10 day, read-out: TGI. In outline: (§1)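 Nu/nu mice given 1 million BaF3 cells (TEL-TRKA, TEL-TRKB, TEL-TRKC, LMNA-TRKA-F589L or LMNA-TRKA-G667S) in DMEM, 1:1 with matrigel, injected subcutaneously into the right flank; oral gavage began at 200–400 mm³, 5 mice per group, compound in 0.5% methylcellulose/0.4% Tween 80 in ddH₂O, 10 days; tumor volume [(W²×L)/2] and body weight recorded daily; TGI versus vehicle.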

Data set [8] in a line: Tmax in Beagle dog at 5 mg/kg, po. Format: ADME, organism-based, Canis lupus familiaris. The settings on record: in vivo. In outline:
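Single-dose PK in mice, Sprague Dawley rats and beagle dogs, given i.v. (1 mg/kg) or p.o. (10 mg/kg mice and rats; 5 mg/kg dogs). AUC0-t, T1/2, Tmax and oral bioavailability (F) derived from plasma profiles.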

Data set [9] is described as follows: Toxicity in mouse xenografted with mouse BAF3 cells harboring TEL fused TRKC assessed as effect on animals behaviour at 40 to 80 mg/kg, po administered once daily for 10 days. The data set is classed as organism-based. As to conditions: in vivo, 240 h, dose 40-80 mg/kg/day, time 10 day. In a few lines: (§2)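 nu/nu mice were given subcutaneous right-flank implants in 1:1 DMEM/matrigel: 1 million BaF3 fusion cells or 5 million KM-12-LUC cells. Oral gavage started at 150–200 mm3 (xenograft) or 200–400 mm3 (allograft). Dosing used 40 or 80 mg/kg in HKI vehicle (0.5% methylcellulose/0.4% Tween 80 in ddH2O), with 5 mice per group. Body weight was recorded daily and behaviour observed.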

Data set [10] concerns BaF3. Description: Antitumor activity against mouse BAF3 cells harboring TEL fused TRKB allografted in nude mouse assessed as tumor growth inhibition at 80 mg/kg, po administered once daily for 10 days relative to control. The settings on record: 240 h, time 10 day, read-out: TGI. Format: functional. In outline: as §1
Data set [11] in a line: Apparent clearance in Sprague-Dawley rat at 1 mg/kg, iv. Format: ADME, organism-based. The settings on record: in vivo.
A short description of data set [12]: Half life in Sprague-Dawley rat at 1 mg/kg, iv. The data set is classed as ADME, organism-based. The settings on record: in vivo.
Data set [13] concerns BaF3. Description: Antitumor activity against mouse BAF3 cells harboring TEL fused TRKA allografted in nude mouse assessed as tumor growth inhibition at 40 mg/kg, po administered once daily for 10 days relative to control. Format: functional. The settings on record: 240 h, time 10 day, read-out: TGI. In a few lines: as §1
Data set [14] in a line: Cmax in mouse at 1 mg/kg, iv. Format: ADME, organism-based. More on the design: route intravenous, dose 1 mg/kg. As to conditions: in vivo.
Data set [15] is described as follows: Toxicity in mouse xenografted with human […] cells assessed as effect on abnormal behaviour at 40 to 80 mg/kg, po administered once daily for 10 days. As to conditions: in vivo, 240 h, dose 40-80 mg/kg/day, time 10 day. Format: organism-based. In outline:
as §2

In data set [16] the target is High affinity nerve growth factor receptor (Homo sapiens, UniProt P04629, G595R). Description: Inhibition of LMNA fused TRKA G595R mutant (unknown origin) transfected in mouse BaF3 cells assessed as reduction in phosphorylation at Y490 residue after 2 hrs by Western blot analysis. Format: cell-based.
High affinity nerve growth factor receptor (Homo sapiens, UniProt P04629, G595R), sequence (P04629 33-796 G595R limits assumed): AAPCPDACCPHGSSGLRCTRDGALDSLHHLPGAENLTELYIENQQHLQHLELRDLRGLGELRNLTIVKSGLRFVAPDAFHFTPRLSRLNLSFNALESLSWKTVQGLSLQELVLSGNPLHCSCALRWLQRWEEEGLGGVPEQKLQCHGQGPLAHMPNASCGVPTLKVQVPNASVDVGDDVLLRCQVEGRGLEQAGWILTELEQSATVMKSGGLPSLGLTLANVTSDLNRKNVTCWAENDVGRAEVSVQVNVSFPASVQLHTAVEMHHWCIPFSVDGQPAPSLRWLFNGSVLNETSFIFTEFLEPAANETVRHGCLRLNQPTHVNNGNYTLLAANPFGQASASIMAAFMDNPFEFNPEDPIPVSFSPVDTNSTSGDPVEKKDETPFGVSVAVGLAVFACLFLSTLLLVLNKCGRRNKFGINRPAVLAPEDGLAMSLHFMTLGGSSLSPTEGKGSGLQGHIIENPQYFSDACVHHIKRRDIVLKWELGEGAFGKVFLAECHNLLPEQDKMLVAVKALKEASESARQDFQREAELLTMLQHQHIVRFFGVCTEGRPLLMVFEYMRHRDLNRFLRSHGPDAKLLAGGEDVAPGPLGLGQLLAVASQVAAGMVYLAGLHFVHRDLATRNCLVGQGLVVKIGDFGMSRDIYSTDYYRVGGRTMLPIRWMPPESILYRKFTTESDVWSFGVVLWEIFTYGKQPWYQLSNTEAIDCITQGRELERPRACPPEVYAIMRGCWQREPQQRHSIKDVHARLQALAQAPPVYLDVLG
The nature of data set [17]: Toxicity in mouse xenografted with mouse BAF3 cells harboring […] TRKA-G667S mutant assessed as effect on body weight at 40 to 80 mg/kg, po administered twice daily for 10 days. As to conditions: in vivo, 240 h, dose 40-80 mg/kg, time 10 day. Format: organism-based. In a few lines: as §2

SMILES strings stand for the structures. Where only a bound is given, the exact number is not on record here.

VEGFR2 (vascular endothelial growth factor receptor 2), wild type, TEL fusion, sequence (P35968 whole entry, the tested form may be a part): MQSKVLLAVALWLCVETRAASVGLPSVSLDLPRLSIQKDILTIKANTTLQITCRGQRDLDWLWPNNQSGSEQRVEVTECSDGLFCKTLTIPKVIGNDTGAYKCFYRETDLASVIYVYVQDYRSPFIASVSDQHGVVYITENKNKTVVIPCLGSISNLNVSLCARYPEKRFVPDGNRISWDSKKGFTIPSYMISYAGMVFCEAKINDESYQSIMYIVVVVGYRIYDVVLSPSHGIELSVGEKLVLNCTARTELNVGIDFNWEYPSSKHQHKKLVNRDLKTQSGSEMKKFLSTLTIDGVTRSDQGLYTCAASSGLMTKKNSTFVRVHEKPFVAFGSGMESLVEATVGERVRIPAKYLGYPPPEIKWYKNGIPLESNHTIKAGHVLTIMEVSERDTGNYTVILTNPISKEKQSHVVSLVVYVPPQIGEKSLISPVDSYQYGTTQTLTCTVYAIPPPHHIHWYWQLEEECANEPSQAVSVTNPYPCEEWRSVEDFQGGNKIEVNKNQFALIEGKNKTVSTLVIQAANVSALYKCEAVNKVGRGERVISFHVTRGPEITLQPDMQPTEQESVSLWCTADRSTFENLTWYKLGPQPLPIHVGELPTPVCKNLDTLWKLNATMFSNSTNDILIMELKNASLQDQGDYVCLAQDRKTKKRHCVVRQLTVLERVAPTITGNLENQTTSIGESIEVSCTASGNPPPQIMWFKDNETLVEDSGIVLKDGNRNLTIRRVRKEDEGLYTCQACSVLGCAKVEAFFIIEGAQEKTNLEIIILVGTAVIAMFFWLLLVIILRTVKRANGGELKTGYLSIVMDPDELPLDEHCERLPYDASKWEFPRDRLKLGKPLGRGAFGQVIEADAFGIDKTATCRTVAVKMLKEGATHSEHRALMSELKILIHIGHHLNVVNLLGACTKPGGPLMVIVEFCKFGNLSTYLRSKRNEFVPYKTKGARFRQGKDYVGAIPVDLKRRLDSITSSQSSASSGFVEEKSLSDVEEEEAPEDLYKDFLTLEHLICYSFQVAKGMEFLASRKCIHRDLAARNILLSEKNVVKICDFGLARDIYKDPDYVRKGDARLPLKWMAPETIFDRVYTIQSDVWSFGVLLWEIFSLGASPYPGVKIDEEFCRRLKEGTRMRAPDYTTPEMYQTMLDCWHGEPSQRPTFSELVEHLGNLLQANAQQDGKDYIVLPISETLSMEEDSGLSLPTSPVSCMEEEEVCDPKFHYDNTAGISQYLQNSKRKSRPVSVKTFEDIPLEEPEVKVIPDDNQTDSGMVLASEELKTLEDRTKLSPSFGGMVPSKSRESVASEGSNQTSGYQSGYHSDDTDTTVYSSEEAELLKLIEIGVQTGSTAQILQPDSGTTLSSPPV
High affinity nerve growth factor receptor (Homo sapiens, UniProt P04629), sequence (P04629 whole entry, the tested form may be a part): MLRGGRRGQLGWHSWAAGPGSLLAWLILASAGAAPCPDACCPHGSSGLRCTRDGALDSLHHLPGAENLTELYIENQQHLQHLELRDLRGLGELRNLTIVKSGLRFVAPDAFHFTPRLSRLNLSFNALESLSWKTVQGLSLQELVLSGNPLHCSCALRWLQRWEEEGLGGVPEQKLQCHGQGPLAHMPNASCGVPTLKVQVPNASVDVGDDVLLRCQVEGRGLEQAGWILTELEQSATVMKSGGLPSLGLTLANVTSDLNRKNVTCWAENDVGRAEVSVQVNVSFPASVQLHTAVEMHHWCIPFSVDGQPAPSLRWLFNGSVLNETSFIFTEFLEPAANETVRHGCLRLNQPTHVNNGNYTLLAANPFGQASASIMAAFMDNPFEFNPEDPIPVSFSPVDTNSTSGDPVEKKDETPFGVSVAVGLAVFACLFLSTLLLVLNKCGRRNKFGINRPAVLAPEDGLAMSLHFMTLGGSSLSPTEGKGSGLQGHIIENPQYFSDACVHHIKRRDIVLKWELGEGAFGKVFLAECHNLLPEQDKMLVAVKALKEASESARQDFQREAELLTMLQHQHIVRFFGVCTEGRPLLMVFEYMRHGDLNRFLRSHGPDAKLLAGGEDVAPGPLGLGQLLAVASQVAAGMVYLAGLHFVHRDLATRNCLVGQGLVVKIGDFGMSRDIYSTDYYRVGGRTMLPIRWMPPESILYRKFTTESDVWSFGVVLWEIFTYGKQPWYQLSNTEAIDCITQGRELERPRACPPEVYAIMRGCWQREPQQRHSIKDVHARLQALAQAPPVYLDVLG

As to `Cc1nc(NC(=O)CN2CCN(C)CC2)sc1-c1ccc2c(/C=C/c3ccccn3)n[nH]c2c1`, the CLz/F was 21.7 mL/min/kg in data set [1] and 41.35 mL/min/kg in data set [11]. Further, the EC50 (in general, the concentration giving half of the maximal effect) in [2] was 0.013 µM; in data set [3] it was below 0.03 µM; in [16], 0.12 µM. In addition, the 50% growth inhibitory concentration (GI50) – broadly, the concentration giving 50% growth inhibition – at 72 h in data set [4] was found to be 1.18 µM. Further, the values for the t1/2 in data set [5] and in [12] were 11.8 h and 2.7 h, respectively. In addition, it took 2.17 µM to reach half-maximal inhibition in data set [6] (IC50). Also, the inhibition in vivo at 40 mg/kg/day in data set [7] is 83.1%; in [13] it was 52.2%. For the same molecule, the time of peak concentration (Tmax) (commonly the time from dosing to the highest level) in data set [8] amounted to 4.3 h. Besides, the Activity result in data set [9], in data set [15] and in data set [17] was “Non-Toxic” each time. Besides, the inhibition in vivo at 80 mg/kg/day in data set [10] amounted to 92.7%. The peak concentration (Cmax) (usually the maximum level reached in the sampled fluid or tissue) in data set [14] came to 1110 ng/mL.

The record behind these values is ChEMBL document CHEMBL4765452, “Discovery of (E)-N-(4-methyl-5-(3-(2-(pyridin-2-yl)vinyl)-1H-indazol-6-yl)thiazol-2-yl)-2-(4-methylpiperazin-1-yl)acetamide (IHMT-TRK-284) as a novel orally available type II TRK kinase inhibitor capable of overcoming multiple resistant mutants” (Eur J Med Chem, 2020).
